Laboratory results as given in ChEMBL document CHEMBL1123925 (J Med Chem, 1987).

Experiments:
[1] = biological target: GABA-A receptor; anion channel; test: Displacement of [3H]GABA from Gamma-aminobutyric acid A receptor ofrat brain membranes; parameters: species or system Rattus norvegicus
In short: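 Male Wistar rat whole-brain synaptic membranes, frozen at -20 °C for at least 18 h, Triton X-100 (0.05%) treated at 37 °C for 30 min. Filtration, scintillation counting. Nonspecific binding with 100 μM muscimol. IC50 by log-probit analysis; means of two triplicate experiments.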

[2] = biological target: GABA B receptor (Rattus norvegicus, UniProt O88871+Q9Z0U4); test: Displacement of [3H]baclofen from Gamma-aminobutyric acid type B receptor of rat brain membranes; format: cell membranes, Membrane
GABA B receptor, sequence (Q9Z0U4 whole entry): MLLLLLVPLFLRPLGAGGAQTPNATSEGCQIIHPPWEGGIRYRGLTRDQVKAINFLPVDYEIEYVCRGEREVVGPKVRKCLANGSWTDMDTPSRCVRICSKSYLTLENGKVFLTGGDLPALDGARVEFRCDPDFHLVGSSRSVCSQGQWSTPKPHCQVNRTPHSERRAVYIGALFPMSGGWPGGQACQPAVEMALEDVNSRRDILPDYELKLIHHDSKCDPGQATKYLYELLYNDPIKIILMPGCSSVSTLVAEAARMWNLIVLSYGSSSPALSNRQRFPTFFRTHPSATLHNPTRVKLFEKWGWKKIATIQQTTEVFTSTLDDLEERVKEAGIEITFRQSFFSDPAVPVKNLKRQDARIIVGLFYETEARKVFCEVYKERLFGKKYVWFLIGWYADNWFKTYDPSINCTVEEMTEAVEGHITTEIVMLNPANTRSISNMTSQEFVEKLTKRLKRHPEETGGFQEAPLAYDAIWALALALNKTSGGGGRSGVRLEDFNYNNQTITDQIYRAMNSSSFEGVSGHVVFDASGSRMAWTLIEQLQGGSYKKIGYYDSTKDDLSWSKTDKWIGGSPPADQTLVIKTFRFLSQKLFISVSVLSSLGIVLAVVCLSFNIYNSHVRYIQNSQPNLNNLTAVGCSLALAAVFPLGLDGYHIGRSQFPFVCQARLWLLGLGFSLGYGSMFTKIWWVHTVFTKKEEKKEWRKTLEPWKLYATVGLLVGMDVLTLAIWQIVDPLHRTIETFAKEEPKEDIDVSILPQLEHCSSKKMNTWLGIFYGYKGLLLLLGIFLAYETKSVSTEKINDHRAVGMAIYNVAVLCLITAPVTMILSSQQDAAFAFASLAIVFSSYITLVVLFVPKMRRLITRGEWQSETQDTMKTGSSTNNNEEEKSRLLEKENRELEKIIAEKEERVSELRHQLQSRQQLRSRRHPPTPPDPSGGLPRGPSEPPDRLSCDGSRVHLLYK
GABA B receptor, sequence (O88871 whole entry): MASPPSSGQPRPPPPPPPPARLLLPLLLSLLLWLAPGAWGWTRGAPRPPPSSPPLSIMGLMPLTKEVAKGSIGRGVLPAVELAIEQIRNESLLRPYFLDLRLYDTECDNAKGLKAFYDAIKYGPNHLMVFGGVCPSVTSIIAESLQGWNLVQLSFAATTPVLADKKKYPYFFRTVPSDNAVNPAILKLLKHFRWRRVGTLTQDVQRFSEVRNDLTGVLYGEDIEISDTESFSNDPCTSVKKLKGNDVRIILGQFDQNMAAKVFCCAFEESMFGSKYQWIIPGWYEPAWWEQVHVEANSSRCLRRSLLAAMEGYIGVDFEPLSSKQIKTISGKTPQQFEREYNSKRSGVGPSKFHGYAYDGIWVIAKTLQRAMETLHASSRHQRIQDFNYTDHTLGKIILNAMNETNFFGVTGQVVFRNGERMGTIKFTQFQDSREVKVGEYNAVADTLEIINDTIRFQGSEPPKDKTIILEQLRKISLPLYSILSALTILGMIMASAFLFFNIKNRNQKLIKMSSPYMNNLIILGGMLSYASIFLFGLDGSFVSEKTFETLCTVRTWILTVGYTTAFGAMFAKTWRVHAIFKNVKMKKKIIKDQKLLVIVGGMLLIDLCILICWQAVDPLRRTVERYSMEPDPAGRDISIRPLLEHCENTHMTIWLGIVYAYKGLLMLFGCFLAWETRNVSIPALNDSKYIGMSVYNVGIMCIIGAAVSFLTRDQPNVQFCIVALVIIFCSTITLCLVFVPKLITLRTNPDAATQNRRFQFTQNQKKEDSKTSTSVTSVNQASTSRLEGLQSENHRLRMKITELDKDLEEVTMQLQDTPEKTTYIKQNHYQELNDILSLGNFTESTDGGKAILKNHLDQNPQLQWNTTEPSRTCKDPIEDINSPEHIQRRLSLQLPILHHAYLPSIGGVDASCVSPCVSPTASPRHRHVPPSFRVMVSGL
In short: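 Rat whole-brain synaptic membranes were water-washed and frozen at -20 °C for at least 18 h. They were then washed repeatedly in 50 mM Tris-HCl pH 7.4 with 2.5 mM CaCl2 at 20 °C. The assay was stopped by centrifugation and read by scintillation counting. IC50 values are means of two experiments.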

Q: Which IC50 [1] does the source give for `CC(C)Oc1ccc(C(CN)CC(=O)O)cc1` (centres undefined) here?
A: > 100 µM

Q: What does the source list for `NCC(CC(=O)O)C1Cc2ccccc2O1` (centres undefined)?
A: IC50 [2]: > 100 µM; IC50 [1]: > 100 µM

Q: Which results are given for `COc1ccc2oc(C(CN)CC(=O)O)cc2c1` (centres undefined)?
A: IC50 [2]: 5.6 µM; IC50 [1]: > 100 µM

Q: With `NCC(CC(=O)O)c1ccc(OCc2ccc(Cl)s2)cc1` (centres undefined) as the compound, how does the IC50 [1] read?
A: > 100 µM

Q: `COc1ccc2c(c1)CC(C(CN)CC(=O)O)O2` (centres undefined) was tested. Which IC50 [2] did it give?
A: > 100 µM

Q: And the IC50 [1]?
A: > 100 µM

Q: Which results are given for `NCC(CC(=O)O)c1ccc(O)cc1` (centres undefined)?
A: IC50 [2]: > 100 µM; IC50 [1]: > 100 µM

Q: For `NCC(CC(=O)O)c1cc2ccccc2o1` (centres undefined), which IC50 [2] is on record?
A: 18 µM

Q: And the IC50 [1]?
A: > 100 µM

Q: With `NCC(CC(=O)O)c1ccc(OCc2ccccc2)cc1` (centres undefined) as the compound, how does the IC50 [2] read?
A: > 100 µM

Q: What about the IC50 [1] of the same compound?
A: > 100 µM

Q: With `NCC(CC(=O)O)c1ccc(OCc2ccc(F)cc2)cc1` (centres undefined) as the compound, how does the IC50 [2] read?
A: > 100 µM

Q: And the IC50 [1]?
A: > 100 µM

Q: With `Cn1c(=O)oc2cc(C(CN)CC(=O)O)ccc21` (centres undefined) as the compound, how does the IC50 [2] read?
A: > 100 µM

Q: What about the IC50 [1] of the same compound?
A: > 100 µM

Q: Which IC50 [1] does the source give for `NCc1cc(=O)[nH]o1` [MUSCIMOL] here?
A: 0.01 µM
